SENP7 inh = SENP7 protease inhibition; Q9BQF6; recombinant SENP7, Z-RLRGG-aminoluciferin luminescence, 40 min; inhibition, % at 5 µM; actives 1.5% (n = 330,000);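 active = inhibition above about 50% at the single test dose, limit read from the data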;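 also: plate controls were DMSO with enzyme for no effect and no enzyme buffer wells for full effect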
SENP1 inh = inhibitors of human SENP1 SUMO protease catalytic domain; Q9P0U3; recombinant SENP1 catalytic domain, CyPet-SUMO1-YPet FRET cleavage; inhibition, % at 10 µM; actives 0.21% (n = 360,000);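 active = inhibition at least 30% at 10 µM, raw YFP signal under a set limit, fluorescence ratio 0.5 to 1.5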;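 also: 0% = enzyme with DMSO and 100% = no enzyme wells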
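Material: hSENP1 catalytic domain, recombinant; medium: Tris pH 8 with BME, BSA, NP40 and catalase; compound: single concentration of 10 µM compound, 0.5% DMSO final; technique: FRET read of cyan and yellow fluorescence; timing: 50 min enzyme reaction, room temperature, light-protected; reagent: SFCypet-SUMO1-SFYpet substrate at 25 nM; control set: no-enzyme low, enzyme-DMSO high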
SENP8 block-1 = blocks the human protease SENP8 | Q96LD8 | purified SENP8, Z-RLRGG-aminoluciferin cleavage, luminescence | inhibition, % at 10 µM | actives 1.2% (n = 330,000); in the data active = inhibition above about 50%
SENP6 inh = SENP6 protease inhibition | actives 1.8% (n = 330,000) | AID 2599 | Q9GZR1 | Recombinant SENP6 catalytic domain, aminoluciferin luminescence | inhibition, % at 10 µM;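 active = inhibition above about 50% at the single tested dose, limit read from the data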;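 also: plate controls were DMSO wells with enzyme for no effect and DMSO wells lacking enzyme for full effect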
Target sequence (Q9GZR1 628-1112 limits assumed): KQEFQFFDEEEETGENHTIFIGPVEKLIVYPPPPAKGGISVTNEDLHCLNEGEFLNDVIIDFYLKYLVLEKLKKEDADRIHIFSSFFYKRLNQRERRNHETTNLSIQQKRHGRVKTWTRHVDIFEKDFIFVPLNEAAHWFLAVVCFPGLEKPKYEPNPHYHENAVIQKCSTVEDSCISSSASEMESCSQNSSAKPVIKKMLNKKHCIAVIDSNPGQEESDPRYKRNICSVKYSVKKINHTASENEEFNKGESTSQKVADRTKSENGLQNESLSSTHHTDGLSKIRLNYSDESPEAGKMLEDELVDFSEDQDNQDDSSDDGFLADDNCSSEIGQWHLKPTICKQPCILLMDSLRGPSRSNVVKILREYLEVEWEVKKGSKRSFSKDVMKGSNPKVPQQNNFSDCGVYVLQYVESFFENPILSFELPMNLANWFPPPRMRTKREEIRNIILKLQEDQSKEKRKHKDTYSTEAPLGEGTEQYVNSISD
SENP8 block-2 = blocks human SENP8 cleavage of Nedd8 substrate. Q96LD8. recombinant SENP8, Nedd8 substrate fluorescence. inhibition, % at 20 µM. actives 0.64% (n = 360,000); in the data active = inhibition mostly above about 40%, no sharp cut-off; inactive = mostly below about 27%
SENP8 conf-1 = confirmation of human SENP8 protease inhibitors; inhibition, % at 12.5 µM; actives 40% (n = 6,200); AID 488912; Recombinant SENP8, Z-RLRGG-aminoluciferin luminescence, 60 min; shares compounds with SENP7 inh;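 active = mean inhibition across replicates above about 50%, limit read from the data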
SENP6 conf = confirmation of human SENP6 protease inhibitors; shares compounds with SENP7 inh; recombinant SENP6, Z-RLRGG-aminoluciferin luminescence; inhibition, % at 12.5 µM; actives 58% (n = 6,200); AID 488915
SENP7 conf = confirmation of human SENP7 protease inhibitors | shares compounds with SENP7 inh | recombinant SENP7, Z-RLRGG-aminoluciferin luminescence, 40 min | inhibition, % at 12.5 µM | actives 69% (n = 6,200)
Casp3 select = caspase-3 inhibition (SENP selectivity assay); inhibition, % at 12.5 µM; shares compounds with SENP7 inh; purified caspase-3, Z-DEVD-aminoluciferin luminescence, 60 min; AID 488918; actives 60% (n = 6,200);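 active = mean inhibition above about 50%, limit read from the data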;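 also: plate controls were enzyme with DMSO for no effect and wells without caspase-3 for full effect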
Luc interf = luminescence interference (SENP counter-screen) | shares compounds with SENP7 inh | Pre-incubated SENP8/Z-RLRGG-aminoluciferin, luciferase luminescence interference | inhibition, % at 12.5 µM | actives 39% (n = 6,200) | AID 488919;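 active = mean inhibition above about 50% when retested at one dose, limit read from the data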;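 also: plate controls were DMSO wells with completed reaction for no effect and substrate without enzyme for full effect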
SENP8 conf-2 = confirmation of human SENP8 protease inhibitors | inhibition, % at 25 µM | shares compounds with SENP8 block-2 | purified SENP8, Nedd8-AMC/pro-Nedd8 cleavage fluorescence, 30 min | actives 15% (n = 1,400); in the data active = inhibition mostly above about 39%, no sharp cut-off; inactive = mostly below about 34%
Numbers without * were called inactive. Compounds with a hit are over-represented: about 2.5% of the library has one in this group of screens.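 The calls were made as follows, unless noted: active = mean inhibition above about 50% in the one-dose retest (limit read from the data); inactive = the rest.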

How did COc1ccc(Nc2ccc(OC)cc2)cc1 do in these assays?
SENP7 inh: 11; SENP1 inh: -1; SENP8 block-1: 24; SENP6 inh: 54*; SENP8 block-2: 96*; SENP8 conf-1: -6; SENP6 conf: -10; SENP7 conf: 7; Casp3 select: 10; Luc interf: 11; SENP8 conf-2: 14

How did O=C(N/N=C/c1ccc(Br)s1)c1ccco1 do in these assays?
SENP7 inh: 5; SENP1 inh: 0; SENP8 block-1: -7; SENP6 inh: -6; SENP8 block-2: -11

How did Cc1cc(NC(=O)CN2CCC(C)CC2)no1 do in these assays?
SENP7 inh: -5; SENP1 inh: 2; SENP8 block-1: -9; SENP6 inh: -6; SENP8 block-2: -3

Results for O=C(NN1CCCCCC1)c1ccccc1F ?
SENP1 inh: 1; SENP8 block-2: 17

Results for Cc1cc(=O)[nH]c(N/N=C/C(C)c2ccccc2)n1 (centres undefined) ?
SENP7 inh: 4; SENP1 inh: 1; SENP8 block-1: 0; SENP6 inh: -16; SENP8 block-2: 47*; SENP8 conf-2: 0

What do the screens show for `Oc1ccc(N=Cc2ccc(OCc3ccccc3)cc2)cc1`?
SENP7 inh: 43; SENP1 inh: 6; SENP8 block-1: 57*; SENP6 inh: 91*; SENP8 block-2: 66*; SENP8 conf-1: -3; SENP6 conf: 57*; SENP7 conf: 68*; Casp3 select: 50; Luc interf: 7; SENP8 conf-2: -9

How did COc1cccc(NC(=S)NC2CC(C)CC(C)(C)C2)c1 (centres undefined) do in these assays?
SENP1 inh: 0; SENP8 block-2: 15

What do the screens show for `CC(C)(C)c1ccc(C(=O)NNc2cc(N3CCCCC3)nc(N3CCCCC3)n2)cc1`?
SENP7 inh: 74*; SENP1 inh: -40; SENP8 block-1: 17; SENP6 inh: 86*; SENP8 block-2: 48*; SENP8 conf-1: 13; SENP6 conf: 28; SENP7 conf: 9; Casp3 select: 2; Luc interf: 4; SENP8 conf-2: 79*

Results for Cc1cc([N+](=O)[O-])ccc1N(C)C ?
SENP7 inh: 4; SENP1 inh: 1; SENP8 block-1: -4; SENP6 inh: -6; SENP8 block-2: 20

Results for CN(C)c1cc(Cl)c2nonc2c1N ?
SENP7 inh: 91*; SENP1 inh: 5; SENP8 block-1: 96*; SENP6 inh: 95*; SENP8 block-2: 89*; SENP8 conf-1: 15; SENP6 conf: 33; SENP7 conf: 5; Casp3 select: -4; Luc interf: -6; SENP8 conf-2: 56*

How did Cc1ccccc1N1C(=O)c2cccc3cccc(c23)C1=O do in these assays?
SENP7 inh: 4; SENP1 inh: 3; SENP8 block-1: 7; SENP6 inh: -11; SENP8 block-2: -11
